From ChEMBL document CHEMBL4385612, “Novel 15-Lipoxygenase-1 Inhibitor Protects Macrophages from Lipopolysaccharide-Induced Cytotoxicity” (J Med Chem, 2019)
Blank lines part the entries; values can stand above or below the compound they belong to. Calls of active or inactive are those of the source. No cut-off for these calls is given here.

Assays:
[1] = target: T1, Polyunsaturated fatty acid lipoxygenase ALOX15 (Homo sapiens, UniProt P16050); assay: Inhibition of human recombinant N-terminal His6-tagged 15-LOX1 expressed in Escherichia coli BL21(DE3) using linoleic acid as substrate preincubated for 10 mins followed by substrate addition by UV absorption analysis
T1 sequence (P16050 whole entry): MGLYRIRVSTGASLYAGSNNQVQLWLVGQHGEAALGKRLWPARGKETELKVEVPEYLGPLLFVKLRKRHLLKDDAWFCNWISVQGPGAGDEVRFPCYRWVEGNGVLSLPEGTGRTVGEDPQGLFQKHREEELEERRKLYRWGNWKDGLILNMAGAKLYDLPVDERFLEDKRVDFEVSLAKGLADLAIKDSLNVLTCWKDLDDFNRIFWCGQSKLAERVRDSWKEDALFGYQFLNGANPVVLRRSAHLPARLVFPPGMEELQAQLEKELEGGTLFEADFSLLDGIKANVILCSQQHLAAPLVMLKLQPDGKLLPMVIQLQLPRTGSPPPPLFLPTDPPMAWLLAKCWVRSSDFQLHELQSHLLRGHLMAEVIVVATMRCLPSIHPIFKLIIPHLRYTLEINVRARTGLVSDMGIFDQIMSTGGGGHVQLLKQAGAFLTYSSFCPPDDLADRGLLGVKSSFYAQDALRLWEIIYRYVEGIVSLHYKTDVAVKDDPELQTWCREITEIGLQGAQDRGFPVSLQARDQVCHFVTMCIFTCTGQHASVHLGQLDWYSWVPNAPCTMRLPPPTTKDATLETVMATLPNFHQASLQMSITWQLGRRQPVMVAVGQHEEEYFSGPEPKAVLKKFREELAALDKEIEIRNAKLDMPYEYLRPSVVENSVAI

RAW264.7 [2] = assay: Protection against LPS-induced cell death in mouse RAW264.7 cells assessed as increase in cell viability at 5 uM measured after 48 hrs by MTS assay relative to control; type: functional
In short: (§1)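 RAW 264.7 cells seeded at 5000 per well. Given 100 μg/mL LPS together with compound (0.2, 1, 5 μM) for 48 h. Viability measured by MTS: reagent for 2 h at 37 °C, absorbance at 490 nm. Compared with LPS-only control. n = 3–13, mean ± SEM.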

[3] = target: T2, Polyunsaturated fatty acid lipoxygenase ALOX15 (Mus musculus) (UniProt P39654); assay: Inhibition of 15LOX1 in LPS/IFNgamma-stimulated mouse RAW264.7 cells assessed as down regulation of iNOS gene expression at 5 uM preincubated for 20 hrs followed by LPS/IFNgamma stimulation and measured after 4 hrs by RT-PCR analysis relative to control; type: cell-based
T2 sequence (whole entry): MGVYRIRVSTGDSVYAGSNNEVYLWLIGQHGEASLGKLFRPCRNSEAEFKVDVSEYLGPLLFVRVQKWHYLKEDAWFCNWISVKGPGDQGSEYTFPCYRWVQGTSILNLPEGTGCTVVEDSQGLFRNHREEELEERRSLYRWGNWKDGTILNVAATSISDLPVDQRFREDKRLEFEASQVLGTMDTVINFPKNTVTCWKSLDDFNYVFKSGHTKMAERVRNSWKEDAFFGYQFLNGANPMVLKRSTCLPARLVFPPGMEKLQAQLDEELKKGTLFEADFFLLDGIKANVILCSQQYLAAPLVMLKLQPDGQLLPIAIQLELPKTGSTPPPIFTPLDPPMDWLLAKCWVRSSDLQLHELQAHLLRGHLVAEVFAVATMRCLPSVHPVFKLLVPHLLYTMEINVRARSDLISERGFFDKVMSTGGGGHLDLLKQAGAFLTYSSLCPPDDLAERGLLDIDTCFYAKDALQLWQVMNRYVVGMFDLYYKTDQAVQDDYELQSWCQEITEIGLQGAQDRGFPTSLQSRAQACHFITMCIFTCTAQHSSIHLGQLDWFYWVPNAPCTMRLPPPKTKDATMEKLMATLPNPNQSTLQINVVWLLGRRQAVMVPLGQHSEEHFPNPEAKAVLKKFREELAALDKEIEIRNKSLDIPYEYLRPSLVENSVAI
In short: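 RAW 264.7 cells pretreated with compound (0.2, 1, 5 μM) for 20 h, then stimulated with LPS/IFNγ (10 ng/mL each) for 4 h in its presence. Total RNA isolated and integrity checked by 28S/18S ratio. RNA reverse-transcribed, and 10 ng cDNA used per real-time PCR. iNOS expression calculated by 2^–ΔΔCt and normalised to the stimulated positive control. n = 3–4, mean ± SEM.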

RAW264.7 [4] = assay: Inhibition of LPS/IFNgamma-stimulated lipid peroxidation in mouse RAW264.7 cells at 5 uM after 24 hrs by BODIPY 581/591 C11-staining based FACS assay; type: functional, cell-based
In short: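 RAW 264.7 cells, 10 × 10^6 per well, incubated overnight. Then LPS/IFNγ (10 ng/mL each) for 24 h with or without inhibitor at 5 μM. Unstimulated cells served as control. Stained with BODIPY 581/591 C11 for 30 min at 37 °C. Red-to-green fluorescence shift measured by flow cytometry, 488 nm excitation. n = 3, mean ± SEM.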

[5] = Stability in pH 7.4 2-betamercaptoethanol at 25 to 50 uM by UV-spectra analysis; type: physicochemical; settings: buffer, pH 7.4, 50 µM
In short: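 UV spectrum of compound recorded during incubation with 2-mercaptoethanol at pH 7.4, to follow thiol conjugate addition to the α,β-unsaturated amide.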

RAW264.7 [6] = assay: Protection against LPS-induced cell death in mouse RAW264.7 cells assessed as increase in cell viability measured after 48 hrs by MTS assay; type: functional, cell-based; in short: as §1
[7] = target: T2, Polyunsaturated fatty acid lipoxygenase ALOX15 (Mus musculus); assay: Inhibition of 15-LOX1 in LPS/IFNgamma-stimulated mouse RAW264.7 cells assessed as reduction in nitric oxide production preincubated for 20 hrs followed by LPS/IFNgamma stimulation and measured after 4 hrs by colorimetric method; type: cell-based
In short: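 RAW 264.7 cells stimulated with LPS and IFNγ (10 ng/mL each). Figure legend: compound added at 0.2, 1 and 5 μM for 20 h, then LPS/IFNγ for a further 4 h. Methods describe 2 × 10^6 cells per well and a 24 h incubation at 5 μM. Total nitrate/nitrite measured with a colorimetric kit. Stimulated control set to 100%. n = 3, mean ± SEM.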

[8] = target: T2, Polyunsaturated fatty acid lipoxygenase ALOX15 (Mus musculus); assay: Inhibition of N144 probe binding to 15-LOX in mouse RAW264.7 cells measured after 2 mins by HRP-coupled Western blot analysis; type: cell-based
In short: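 Lysates of inhibitor-treated and untreated RAW 264.7 cells exposed to covalent alkene probe N144 for 2 min. Probe then biotinylated by oxidative Heck reaction with a biotinylated phenylboronic acid and detected on blots with streptavidin–HRP. Blots also probed for 15-LOX-1 and β-actin. Band intensities normalised to β-actin. n = 3 independent experiments, mean ± SEM.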

[9] = target: T2, Polyunsaturated fatty acid lipoxygenase ALOX15 (Mus musculus); assay: Inhibition of 15LOX1 in mouse RAW blue cells assessed as suppression of LPS/IFNgamma-stimulated NFkappaB activation by measuring reduction in SEAP release at 0.2 to 5 uM preincubated for 20 hrs followed by LPS/IFNgamma-stimulation and measured after 4 hrs by quanti blue reagent-based reporter gene assay; type: cell-based
In short: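 RAW-Blue cells (RAW 264.7 carrying an NF-κB–SEAP reporter, kept with 200 μg/mL Zeocin) seeded at 10 × 10^4 per well the day before. Pretreated with compound (0.2, 1, 5 μM) for 20 h, then LPS and IFNγ (10 ng/mL each) added for 4 h. Secreted SEAP read with QuantiBlue after 2 h at 37 °C, absorbance 635–655 nm. n = 8–16, mean ± SEM.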

Compound: CCOC(=O)c1[nH]c2cc(Cl)ccc2c1C(=O)C[C@@H](C)CCCC(C)C
Activity (RAW264.7 [2]): Active

Compound: O=C(NC1CC1)c1cc2ccc(Cl)cc2[nH]1
IC50 [1]: > 20 µM

Compound: CCOC(=O)c1[nH]c2cc(Cl)ccc2c1/C=C/C(=O)NCc1ccccc1OC
inhibition [3]: 50%
inhibition (RAW264.7 [4]): Active
Stability [5]: Stable
Activity (RAW264.7 [6]): Dose-dependent effect
inhibition [7]: Dose-dependent effect
inhibition [8]: Active
Activity (RAW264.7 [2]): 20%
inhibition [9]: Active

Compound: c1ccc2c(c1)SCc1c-2[nH]c2ccccc12
inhibition (RAW264.7 [4]): Active

Compound: CC(c1cc2ccccc2s1)N(O)C(N)=O (centres undefined)
inhibition (RAW264.7 [4]): Active
Activity (RAW264.7 [2]): Active

The next lines start with the values.

IC50 [1]: > 20 µM
Compound: CCCNC(=O)c1[nH]c2cc(Cl)ccc2c1CN(C)C

IC50 [1]: > 20 µM
Compound: CCCNC(=O)c1c(C(=O)OCC)[nH]c2cc(Cl)ccc12

IC50 [1]: > 20 µM
Compound: CCCNC(=O)c1[nH]c2cc(Cl)ccc2c1/C=C/C(=O)NCc1ccccc1OC

IC50 [1]: > 20 µM
Compound: CCOC(=O)c1[nH]c2cc(Cl)ccc2c1/C=C/C(=O)NCCc1ccccc1

IC50 [1]: > 20 µM
Compound: CCCNC(=O)c1[nH]c2cc(Cl)ccc2c1C(=O)C[C@@H](C)CCCC(C)C

IC50 [1]: > 20 µM
Compound: CCCNC(=O)c1[nH]c2cc(Cl)ccc2c1C(=O)C[C@H](C)CCCC(C)C
